Measured values from ChEMBL document CHEMBL3351588, “Design, synthesis and biological evaluation of N-alkyl or aryl substituted isoindigo derivatives as potential dual cyclin-dependent kinase 2 (CDK2)/glycogen synthase kinase 3β (GSK-3β) phosphorylation inhibitors” (Eur J Med Chem, 2014).
Active and inactive are the calls of the source. The calls are words filed in the database; no cut-off is given here.

Assays:
[1] = system: K562; test: Induction of cell cycle arrest in human K562 cells assessed as accumulation at G0/G1 phase at 30 uM after 24 hrs by propidium iodide staining based flow cytometry (reference value: 36.14%); format: functional
[2] = system: K562; test: Induction of cell cycle arrest in human K562 cells assessed as accumulation at S phase at 30 uM after 24 hrs by propidium iodide staining based flow cytometry (reference value: 44.90%); format: functional
[3] = system: K562; test: Induction of necrosis in human K562 cells after 24 hrs by Annexin V-FITC/propidium iodide staining based flow cytometry; format: functional, cell-based
Method in brief: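 Cells exposed to 0, 5.0, 10.0, 15.0, 20.0 or 30.0 μM for 24 h, or 0.5% DMSO. Stained with FITC–Annexin V and PI counterstain, then read by flow cytometry. Annexin V+/PI− scored as early apoptotic; Annexin V+/PI+ scored as late apoptotic/necrotic.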

[4] = system: K562; test: Induction of apoptosis in human K562 cells assessed as early apoptotic cells level at 5 uM after 24 hrs by Annexin V-FITC/propidium iodide staining based flow cytometry (reference value: […]); format: functional
[5] = system: K562; test: Induction of apoptosis in human K562 cells assessed as late apoptotic cells level at 5 uM after 24 hrs by Annexin V-FITC/propidium iodide staining based flow cytometry (reference value: 0.79%); format: functional
Method in brief: (§1)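 K562 cells exposed for 24 h or 48 h to 0, 5.0, 10.0, 15.0, 20.0 or 30.0 µM; vehicle DMSO 0.5% v/v. Cells stained with FITC-Annexin V, then counterstained with PI, and analysed by FACScan flow cytometry. Quadrants: Annexin V−/PI− viable; Annexin V+/PI− early apoptotic; Annexin V+/PI+ late apoptotic/necrotic.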

[6] = system: K562; test: Induction of apoptosis in human K562 cells assessed as necrotic cells level at 5 uM after 24 hrs by Annexin V-FITC/propidium iodide staining based flow cytometry (reference value: 0.0%); format: functional; method in brief: as §1
[7] = system: K562; test: Induction of apoptosis in human K562 cells assessed as late apoptotic cells level at 10 uM after 24 hrs by Annexin V-FITC/propidium iodide staining based flow cytometry (reference value: 0.79%); format: functional; method in brief: as §1
[8] = system: K562; test: Induction of apoptosis in human K562 cells assessed as early apoptotic cells level at 15 uM after 24 hrs by Annexin V-FITC/propidium iodide staining based flow cytometry (reference value: […]); format: functional
[9] = system: K562; test: Induction of apoptosis in human K562 cells assessed as late apoptotic cells level at 15 uM after 24 hrs by Annexin V-FITC/propidium iodide staining based flow cytometry (reference value: 0.79%); format: functional; method in brief: as §1
[10] = system: K562; test: Induction of apoptosis in human K562 cells assessed as necrotic cells level at 20 uM after 24 hrs by Annexin V-FITC/propidium iodide staining based flow cytometry (reference value: 0.0%); format: functional; method in brief: as §1
[11] = system: K562; test: Induction of apoptosis in human K562 cells assessed as necrotic cells level at 30 uM after 24 hrs by Annexin V-FITC/propidium iodide staining based flow cytometry (reference value: 0.0%); format: functional; method in brief: as §1
[12] = system: K562; test: Induction of apoptosis in human K562 cells assessed as early apoptotic cells level at 15 uM after 48 hrs by Annexin V-FITC/propidium iodide staining based flow cytometry (reference value: 0.24%); format: functional; method in brief: as §1
[13] = system: K562; test: Induction of apoptosis in human K562 cells assessed as late apoptotic cells level at 15 uM after 48 hrs by Annexin V-FITC/propidium iodide staining based flow cytometry (reference value: 0.54%); format: functional; method in brief: as §1
[14] = system: K562; test: Induction of apoptosis in human K562 cells assessed as necrotic cells level at 15 uM after 48 hrs by Annexin V-FITC/propidium iodide staining based flow cytometry (reference value: 0.01%); format: functional; method in brief: as §1
[15] = system: K562; test: Induction of apoptosis in human K562 cells assessed as early apoptotic cells level at 20 uM after 48 hrs by Annexin V-FITC/propidium iodide staining based flow cytometry (reference value: 0.24%); format: functional; method in brief: as §1
[16] = system: K562; test: Induction of apoptosis in human K562 cells assessed as late apoptotic cells level at 30 uM after 48 hrs by Annexin V-FITC/propidium iodide staining based flow cytometry (reference value: 0.54%); format: functional; method in brief: as §1
[17] = system: K562; test: Reduction in CDK2 protein expression in human K562 cells at 5 to 30 uM after 24 hrs by Western blotting method; format: functional, cell-based
[18] = system: K562; test: Reduction in beta-catenin protein expression in human K562 cells at 5 to 30 uM after 24 hrs by Western blotting method; format: functional, cell-based
[19] = system: K562; test: Reduction in c-myc protein expression in human K562 cells at 5 to 30 uM after 24 hrs by Western blotting method; format: functional, cell-based
[20] = system: K562; test: Increase in GSK3beta protein expression in human K562 cells at 5 to 30 uM after 24 hrs by Western blotting method; format: functional, cell-based
Method in brief: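 K562 cells treated for 24 h; negative control DMSO 0.5% v/v, meisoindigo positive control. Lysates separated on 10% SDS-PAGE and transferred to nitrocellulose. Blocked with 5% milk in PBS-0.1% Tween-20, then probed for GSK-3β and p-GSK-3β (Ser9) for 2 h at room temperature, with β-actin as loading control. Detected with IRDye secondaries by infrared imaging and quantified by band gray value; p<0.05 versus DMSO.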

[21] = system: L1210; test: Cytotoxicity against mouse L1210 cells after 48 hrs by SRB assay; format: functional, cell-based; conditions: L1210, 48 h
Method in brief: (§2)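 Cells seeded at 5 × 10³ per well and allowed to attach for 12 h, then exposed to a range of drug concentrations in their own medium for 48 h. Fixed with ice-cold TCA for 1 h at 4 °C, washed, then stained with 0.4% SRB for 30 min at room temperature. IC50 is the mean of three independent experiments.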

[22] = system: HeLa; test: Cytotoxicity against human HeLa cells after 48 hrs by SRB assay; format: functional, cell-based; method in brief: as §2
[23] = Cytotoxicity against human VEC cells after 48 hrs by SRB assay; format: cell-based; method in brief: as §2
[24] = system: K562; test: Induction of cell morphological changes in human K562 cells assessed as chromatin condensation at 5 to 30 uM after 24 hrs by Hoechst 33342/propidium iodide staining based inverted fluorescence microscopy; format: functional
Method in brief: (§3)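 Cells treated for 24 h with 5.0–30.0 μM or with 0.5% DMSO, then collected and washed with PBS. Stained with Hoechst 33342 (5.0 μg/mL, 10 min, 37 °C), then with PI (10.0 μg/mL, 10 min, room temperature, dark). Nuclei scored by fluorescence microscopy as condensed/bright, fragmented, or PI-positive.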

[25] = system: K562; test: Induction of cell morphological changes in human K562 cells assessed as nuclear fragmentation at 5 to 30 uM after 24 hrs by Hoechst 33342/propidium iodide staining based inverted fluorescence microscopy; format: functional; method in brief: as §3
[26] = system: K562; test: Induction of cell cycle arrest in human K562 cells assessed as reduction in accumulation at G0/G1 phase after 24 hrs by propidium iodide staining based flow cytometry; format: functional
[27] = system: K562; test: Induction of cell cycle arrest in human K562 cells assessed as reduction in accumulation at G2/M phase after 24 hrs by propidium iodide staining based flow cytometry; format: functional
[28] = system: K562; test: Induction of cell cycle arrest in human K562 cells assessed as accumulation at S phase at 10 uM after 24 hrs by propidium iodide staining based flow cytometry (reference value: 44.90%); format: functional
[29] = system: K562; test: Induction of cell cycle arrest in human K562 cells assessed as accumulation at G2/M phase at 5 uM after 24 hrs by propidium iodide staining based flow cytometry (reference value: 18.96%); format: functional

In the case of `COc1ccc(N2C(=O)/C(=C3/C(=O)Nc4ccccc43)c3ccccc32)cc1`, the Activity [1] is reported as 25.43%, the Activity [2] is reported as 62.77% and the Activity [3] is reported as “Dose-dependent effect”. The Activity [4] was 2.25%, the Activity [5] was 1.54% and the Activity [6] was 0%. For the same compound, the Activity [7] was 2.45%, the Activity [8] was 5.34% and the Activity [9] was 4.48%. The Activity [10] was 0.01%, the Activity [11] was 0% and the Activity [12] was 2.1%. The Activity [13] was 2.2%, the Activity [14] was 0.02% and the Activity [15] was 5.51%. The Activity [16] was 42.09%, the inhibition [17] was “Dose-dependent effect” and the inhibition [18] was “Dose-dependent effect”. For the same compound, the inhibition [19] was “Dose-dependent effect”, the Activity [20] was “Dose-dependent effect” and the IC50 [21] was 102 µM. For the same compound, the IC50 [22] was 166 µM, the IC50 [23] was over 200 µM and the Activity [24] was “Active”. For the same compound, the Activity [25] was “Active”, the Activity [26] was “Dose-dependent effect” and the Activity [27] was “Dose-dependent effect”. The Activity [28] was 50.88% and the Activity [29] was 16.81%.
